Like-named read-outs stand apart in the source and are kept apart here. Marks after values point to notes of the source that are not given here.
Tests used:
[1] = type: in vivo, human; conditions: for AUC0–96h, geometric mean (CV%) / AUC0–48h, geometric mean (CV%) / t 1/2, geometric mean (CV%) / t max,1, median (range): plasma, raloxifene 60 mg oral
Outline: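 Open-label fixed-sequence crossover in 16 healthy adults (8 male, 8 female), arms ≥7 days apart, fasted from midnight. Oral 60 mg test compound tablet with 240 mL water at 50°C (baseline) or brewed green tea. Acute: tea (one bag, 240 mL water, 80°C, 3 min, cooled to 50°C) given with dose, then at 4 and 8 h. Chronic: tea three times daily for 4 days, then day 5 as acute.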

[2] = Follow-up exploratory clinical study: plasma pharmacokinetics; type: in vivo, human; conditions: follow-up study; for AUC0–48h green tea/baseline ratio (90% CI) / Cmax,1 green tea/baseline ratio (90% CI): acute green tea vs baseline; for AUC0–48h, geometric mean (CV%) / t max,1, median (range) / Cmax: plasma; for Cmax: read-out: Cmax,1, geometric mean (CV%)
Outline: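 Six healthy adults (3 male, 3 female) in sequential arms ≥7 days apart: oral test compound with water, then with acute brewed green tea, then tea alone. Plasma sampled 0–48 h at the main-study times. Analysed by UHPLC–MS/MS for parent and glucuronides. […] Green tea/baseline ratios on log-transformed data, paired two-tailed t-test.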

[3] = 16 healthy adults, baseline (water)

Row | Structure (SMILES) | Metabolite‐to‐parent AUC0–96h ratio, geometric mean (CV%) ([1]; acute green tea) | AUC0–48h green tea/baseline ratio (90% CI) ([1]; acute green tea vs baseline) | AUC0–96h green tea/baseline ratio (90% CI) ([1]; acute green tea vs baseline) | Cmax,1 green tea/baseline ratio (90% CI) ([1]; acute green tea vs baseline) | t 1/2 green tea/baseline ratio (90% CI) ([1]; acute green tea vs baseline) | Metabolite‐to‐parent AUC0–96h ratio, geometric mean (CV%) ([1]; baseline (water)) | Metabolite‐to‐parent AUC0–96h ratio, geometric mean (CV%) ([1]; chronic green tea) | AUC0–48h green tea/baseline ratio (90% CI) ([1]; chronic green tea vs baseline) | AUC0–96h green tea/baseline ratio (90% CI) ([1]; chronic green tea vs baseline) | Cmax,1 green tea/baseline ratio (90% CI) ([1]; chronic green tea vs baseline) | t 1/2 green tea/baseline ratio (90% CI) ([1]; chronic green tea vs baseline) | AUC0–96h, geometric mean (CV%) [1, 3] | AUC0–48h, geometric mean (CV%) ([1]; acute green tea) | AUC0–96h, geometric mean (CV%) ([1]; acute green tea) | t 1/2, geometric mean (CV%) ([1]; acute green tea) | t max,1, median (range) ([1]; acute green tea) | AUC0–48h, geometric mean (CV%) ([1]; baseline (water)) | t 1/2, geometric mean (CV%) ([1]; baseline (water)) | t max,1, median (range) ([1]; baseline (water)) | AUC0–48h, geometric mean (CV%) ([1]; chronic green tea) | other results
1 | O=C(c1ccc(OCCN2CCCCC2)cc1)c1c(-c2ccc(O[C@@H]3O[C@H](C(=O)O)[C@@H](O)[C@H](O)[C@H]3O)cc2)sc2cc(O)ccc12 [Raloxifene 4′‐glucuronide, raloxifene 4′‐glucuronide] | 161 (36) | 0.54 (0.43–0.68) | 0.57 (0.45–0.73) | 0.42 (0.31–0.57) | 0.91 (0.72–1.16) | 160 (34) | 159 (34) | 0.57 (0.43–0.76) | 0.65 (0.51–0.82) | 0.46 (0.31–0.70) | 0.92 (0.72–1.18) | 2350 (45) nM‐h | 1080 (55) nM‐h | 1350 (69)** nM‐h | 15.9 (66) h | 1.5 (0.5–6) h | 1990 (48) nM‐h | 17.0 (57)^b h | 1.25 (0.25–4) h | 1134 (56) nM‐h | AUC0–96h, geometric mean (CV%) ([1]; chronic green tea): 1520 (76)* nM‐h; t 1/2, geometric mean (CV%) ([1]; chronic green tea): 15.6 (48)^b h; t max,1, median (range) ([1]; chronic green tea): 1.25 (0.5–3) h; Metabolite‐to‐parent AUC0–48h ratio, geometric mean (CV%) ([2]; acute green tea): 184 (25); AUC0–48h green tea/baseline ratio (90% CI) [2]: 0.93 (0.81–1.06); Cmax,1 green tea/baseline ratio (90% CI) [2]: 0.79 (0.68–0.93); Metabolite‐to‐parent AUC0–48h ratio, geometric mean (CV%) ([2]; baseline): 179 (23); AUC0–48h, geometric mean (CV%) ([2]; acute green tea): 1368 (50) ^* nM‐h; t max,1, median (range) ([2]; acute green tea): 1 (0.5–1) h; t max,1, median (range) ([2]; baseline): 1.25 (1–3) h; AUC0–48h, geometric mean (CV%) ([2]; six healthy adults, baseline): 1473 (50) nM‐h; Cmax ([2]; acute green tea): 75 nM; Cmax ([2]; baseline): 94.4 nM
2 | O=C(c1ccc(OCCN2CCCCC2)cc1)c1c(-c2ccc(O)cc2)sc2cc(O[C@@H]3O[C@H](C(=O)O)[C@@H](O)[C@H](O)[C@H]3O)ccc12 [Raloxifene 6‐glucuronide, raloxifene 6‐glucuronide] | 39 (43) | 0.57 (0.45–0.74) | 0.60 (0.47–0.77) | 0.38 (0.23–0.63) | 1.08 (0.90–1.31) | 37 (45) | 37 (44) | 0.59 (0.43–0.79) | 0.67 (0.53–0.86) | 0.50 (0.35–0.73) | 0.92 (0.76–1.12) | 535 (48) nM‐h | 255 (68) nM‐h | 324 (79)* nM‐h | 20.5 (36)^b h | 1.5 (0.5–4) h | 444 (56) nM‐h | 18.9 (40)^b h | 1.5 (1–4) h | 261 (57) nM‐h | AUC0–96h, geometric mean (CV%) ([1]; chronic green tea): 360 (78) nM‐h; t 1/2, geometric mean (CV%) ([1]; chronic green tea): 17.8 (46)^c h; t max,1, median (range) ([1]; chronic green tea): 1.5 (1–6) h; Metabolite‐to‐parent AUC0–48h ratio, geometric mean (CV%) ([2]; acute green tea): 22 (50); AUC0–48h green tea/baseline ratio (90% CI) [2]: 0.88 (0.73–1.06); Cmax,1 green tea/baseline ratio (90% CI) [2]: 0.73 (0.60–0.88); Metabolite‐to‐parent AUC0–48h ratio, geometric mean (CV%) ([2]; baseline): 23 (47); AUC0–48h, geometric mean (CV%) ([2]; acute green tea): 166 (61) nM‐h; t max,1, median (range) ([2]; acute green tea): 1 (1–3) h; t max,1, median (range) ([2]; baseline): 1.25 (1–3) h; AUC0–48h, geometric mean (CV%) ([2]; six healthy adults, baseline): 189 (46) nM‐h; Cmax ([2]; acute green tea): 6.85 nM; Cmax ([2]; baseline): 9.39 nM
